From ChEMBL document CHEMBL5143675, “Attenuating the Streptococcus pneumoniae Competence Regulon Using Urea-Bridged Cyclic Dominant-Negative Competence-Stimulating Peptide Analogs” (J Med Chem, 2022)
Where a SMILES comes first, the peptide text is derived from it. [ ]: non-standard residue; d: D form. Orn = NCCC[C@H](N)C(=O)O; Dab = NCC[C@H](N)C(=O)O; Dap = NC[C@H](N)C(=O)O

Columns and labels:
[1] = Antagonist activity against Streptococcus pneumoniae D39-pcomX-lacZ strain expressing ComD1 receptor assessed as inhibition of ComD1 receptor activity by beta-galactosidase reporter gene assay
Summary of the method: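 Reporter strains (pcomX::lacZ) grown on THY agar with 5% horse serum and 4 μg/mL chloramphenicol at 37 °C, 5% CO2; overnight THY broth culture diluted (1:50 D39, 1:10 TIGR4) and grown to early exponential phase (OD600 0.30–0.35 D39; 0.20–0.25 TIGR4). Primary screen at 10,000 nM peptide; EC50/IC50 from dose-response over a concentration range, three independent experiments, 95% confidence interval.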

[2] = Antagonist activity against Streptococcus pneumoniae TIGR4-pcomX-lacZ strain expressing ComD2 receptor assessed as inhibition of ComD2 receptor activity by beta-galactosidase reporter gene assay
Summary of the method: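 TIGR4 pcomX::lacZ reporter grown on THY plates with 5% horse serum and 4 μg/mL chloramphenicol (8–9 h, 37 °C, 5% CO2). 2–3 colonies were grown overnight (15 h) in THY with chloramphenicol, diluted 1:10, and grown 3–4 h to OD600 0.20–0.25. Peptides were tested as competitive inhibitors against native CSP2. […] Three independent experiments.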

[3] = Stability of the compound in CD-1 mouse assessed as drug degradation at 50 ug, iv by IVIS spectrum in vivo imaging analysis; format: ADME, organism-based; settings: dose 50 µg
Summary of the method: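 Seven-week-old CD-1 mice (cohorts of 4–5) given Cy7.5-labelled peptide (50 μg/mouse) by retro-orbital i.v. injection, anaesthetized with 3% isoflurane and imaged by IVIS SpectrumCT fluorescence imaging.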

[4] = Agonist activity against Streptococcus pneumoniae TIGR4-pcomX-lacZ strain expressing ComD2 receptor assessed as activation of ComD2 receptor activity by beta-galactosidase reporter gene assay
Summary of the method: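 Reporter strains (pcomX::lacZ) grown on THY agar with 5% horse serum and 4 μg/mL chloramphenicol at 37 °C, 5% CO2; overnight THY broth culture diluted (1:50 D39, 1:10 TIGR4) and grown to early exponential phase (OD600 0.30–0.35 D39; 0.20–0.25 TIGR4).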

| Molecule | IC50 [1] [nM] | IC50 [2] [nM] | also measured |
| --- | --- | --- | --- |
| CC[C@H](C)[C@H](NC(=O)[C@H](Cc1ccccc1)NC(=O)[C@H](CC(=O)O)NC(=O)[C@H](CCCNC(=N)N)NC(=O)[C@H](Cc1ccccc1)NC(=O)[C@H](Cc1ccccc1)NC(=O)[C@H](CCCCN)NC(=O)[C@H](CO)NC(=O)[C@H](CC(C)C)NC(=O)[C@H](CCCNC(=N)N)NC(=O)[C@H](CCSC)NC(=O)[C@H](C)N)C(=O)N[C@@H](CC(C)C)C(=O)N[C@@H](CCC(N)=O)C(=O)N[C@@H](CCCNC(=N)N)C(=O)N[C@@H](CCCCN)C(=O)N[C@@H](CCCCN)C(=O)O | 85.7 | – | – |
| CC[C@H](C)[C@H](NC(=O)[C@H](Cc1ccccc1)NC(=O)[C@H](CC(=O)O)NC(=O)[C@H](CCCNC(=N)N)NC(=O)[C@H](Cc1ccccc1)NC(=O)[C@H](Cc1ccccc1)NC(=O)[C@H](CCCCN)NC(=O)[C@H](CO)NC(=O)[C@H](CC(C)C)NC(=O)[C@H](CCCNC(=N)N)NC(=O)[C@H](CCSC)NC(=O)[C@H](CCC(=O)O)NC(=O)CCCCC[N+]1=C(/C=C/C2=CC(=C/C=C3\N(C)c4ccc5ccccc5c4C3(C)C)/CCC2)C(C)(C)c2ccc3ccccc3c21)C(=O)N[C@@H](CC(C)C)C(=O)N[C@@H](CCC(N)=O)C(=O)N[C@@H](CCCNC(=N)N)C(=O)N[C@@H](CCCCN)C(=O)N[C@@H](CCCCN)C(=O)O | – | – | Drug degradation [3]: 36 h |
| CC[C@H](C)[C@H](NC(=O)[C@H](Cc1ccccc1)NC(=O)[C@H](CCN)NC(=O)[C@H](CCCNC(=N)N)NC(=O)[C@H](Cc1ccccc1)NC(=O)[C@H](Cc1ccccc1)NC(=O)[C@H](CCN)NC(=O)[C@H](CO)NC(=O)[C@H](CC(C)C)NC(=O)[C@H](CCCNC(=N)N)NC(=O)[C@H](CCSC)NC(=O)[C@H](C)N)C(=O)N[C@@H](CC(C)C)C(=O)N[C@@H](CCC(N)=O)C(=O)N[C@@H](CCCNC(=N)N)C(=O)N[C@@H](CCCCN)C(=O)N[C@@H](CCCCN)C(=O)O (H-AMRLS[Dab]FFR[Dab]FILQRKK-OH) | – | > 1000 | – |
| H-AMRLSKFFRKFILQRKK-OH | 217 | – | – |
| CC[C@H](C)[C@H](NC(=O)[C@H](Cc1ccccc1)NC(=O)[C@H](CCN)NC(=O)[C@H](CCCNC(=N)N)NC(=O)[C@H](Cc1ccccc1)NC(=O)[C@H](Cc1ccccc1)NC(=O)[C@H](CCCN)NC(=O)[C@H](CO)NC(=O)[C@H](CC(C)C)NC(=O)[C@H](CCCNC(=N)N)NC(=O)[C@H](CCSC)NC(=O)[C@H](C)N)C(=O)N[C@@H](CC(C)C)C(=O)N[C@@H](CCC(N)=O)C(=O)N[C@@H](CCCNC(=N)N)C(=O)N[C@@H](CCCCN)C(=O)N[C@@H](CCCCN)C(=O)O (H-AMRLS[Orn]FFR[Dab]FILQRKK-OH) | – | > 1000 | – |
| CC[C@H](C)[C@H](NC(=O)[C@H](Cc1ccccc1)NC(=O)[C@H](CN)NC(=O)[C@H](CCCNC(=N)N)NC(=O)[C@H](Cc1ccccc1)NC(=O)[C@H](Cc1ccccc1)NC(=O)[C@H](CCN)NC(=O)[C@H](CO)NC(=O)[C@H](CC(C)C)NC(=O)[C@H](CCCNC(=N)N)NC(=O)[C@H](CCSC)NC(=O)[C@H](C)N)C(=O)N[C@@H](CC(C)C)C(=O)N[C@@H](CCC(N)=O)C(=O)N[C@@H](CCCNC(=N)N)C(=O)N[C@@H](CCCCN)C(=O)N[C@@H](CCCCN)C(=O)O (H-AMRLS[Dab]FFR[Dap]FILQRKK-OH) | – | > 1000 | – |
| H-EMRISRIILDFLFLRKK-OH | – | – | EC50 [4]: 50.7 nM |
| CC[C@H](C)[C@H](NC(=O)[C@H](Cc1ccccc1)NC(=O)[C@H](CCCN)NC(=O)[C@H](CCCNC(=N)N)NC(=O)[C@H](Cc1ccccc1)NC(=O)[C@H](Cc1ccccc1)NC(=O)[C@H](CCN)NC(=O)[C@H](CO)NC(=O)[C@H](CC(C)C)NC(=O)[C@H](CCCNC(=N)N)NC(=O)[C@H](CCSC)NC(=O)[C@H](C)N)C(=O)N[C@@H](CC(C)C)C(=O)N[C@@H](CCC(N)=O)C(=O)N[C@@H](CCCNC(=N)N)C(=O)N[C@@H](CCCCN)C(=O)N[C@@H](CCCCN)C(=O)O (H-AMRLS[Dab]FFR[Orn]FILQRKK-OH) | – | > 1000 | – |
| CC[C@H](C)[C@H](NC(=O)[C@H](Cc1ccccc1)NC(=O)[C@H](CCCCN)NC(=O)[C@H](CCCNC(=N)N)NC(=O)[C@H](Cc1ccccc1)NC(=O)[C@H](Cc1ccccc1)NC(=O)[C@H](CCCN)NC(=O)[C@H](CO)NC(=O)[C@H](CC(C)C)NC(=O)[C@H](CCCNC(=N)N)NC(=O)[C@H](CCSC)NC(=O)[C@H](C)N)C(=O)N[C@@H](CC(C)C)C(=O)N[C@@H](CCC(N)=O)C(=O)N[C@@H](CCCNC(=N)N)C(=O)N[C@@H](CCCCN)C(=O)N[C@@H](CCCCN)C(=O)O (H-AMRLS[Orn]FFRKFILQRKK-OH) | 339 | > 1000 | – |

More lines, main results first:

| IC50 [1] [nM] | IC50 [2] [nM] | Molecule | also measured |
| --- | --- | --- | --- |
| – | > 1000 | CC[C@H](C)[C@H](NC(=O)[C@H](Cc1ccccc1)NC(=O)[C@H](CCCN)NC(=O)[C@H](CCCNC(=N)N)NC(=O)[C@H](Cc1ccccc1)NC(=O)[C@H](Cc1ccccc1)NC(=O)[C@H](CCCN)NC(=O)[C@H](CO)NC(=O)[C@H](CC(C)C)NC(=O)[C@H](CCCNC(=N)N)NC(=O)[C@H](CCSC)NC(=O)[C@H](C)N)C(=O)N[C@@H](CC(C)C)C(=O)N[C@@H](CCC(N)=O)C(=O)N[C@@H](CCCNC(=N)N)C(=O)N[C@@H](CCCCN)C(=O)N[C@@H](CCCCN)C(=O)O (H-AMRLS[Orn]FFR[Orn]FILQRKK-OH) | – |
| 454 | – | CC[C@H](C)[C@H](NC(=O)[C@H](Cc1ccccc1)NC(=O)[C@H](CCCCN)NC(=O)[C@H](CCCNC(=N)N)NC(=O)[C@H](Cc1ccccc1)NC(=O)[C@H](Cc1ccccc1)NC(=O)[C@H](CN)NC(=O)[C@H](CO)NC(=O)[C@H](CC(C)C)NC(=O)[C@H](CCCNC(=N)N)NC(=O)[C@H](CCSC)NC(=O)[C@H](C)N)C(=O)N[C@@H](CC(C)C)C(=O)N[C@@H](CCC(N)=O)C(=O)N[C@@H](CCCNC(=N)N)C(=O)N[C@@H](CCCCN)C(=O)N[C@@H](CCCCN)C(=O)O (H-AMRLS[Dap]FFRKFILQRKK-OH) | EC50 [4]: 39.5 nM |
| – | > 1000 | CC[C@H](C)[C@H](NC(=O)[C@H](Cc1ccccc1)NC(=O)[C@H](CN)NC(=O)[C@H](CCCNC(=N)N)NC(=O)[C@H](Cc1ccccc1)NC(=O)[C@H](Cc1ccccc1)NC(=O)[C@H](CCCN)NC(=O)[C@H](CO)NC(=O)[C@H](CC(C)C)NC(=O)[C@H](CCCNC(=N)N)NC(=O)[C@H](CCSC)NC(=O)[C@H](C)N)C(=O)N[C@@H](CC(C)C)C(=O)N[C@@H](CCC(N)=O)C(=O)N[C@@H](CCCNC(=N)N)C(=O)N[C@@H](CCCCN)C(=O)N[C@@H](CCCCN)C(=O)O (H-AMRLS[Orn]FFR[Dap]FILQRKK-OH) | – |
| 784 | > 1000 | CC[C@H](C)[C@H](NC(=O)[C@H](Cc1ccccc1)NC(=O)[C@H](CCCCN)NC(=O)[C@H](CCCNC(=N)N)NC(=O)[C@H](Cc1ccccc1)NC(=O)[C@H](Cc1ccccc1)NC(=O)[C@H](CCN)NC(=O)[C@H](CO)NC(=O)[C@H](CC(C)C)NC(=O)[C@H](CCCNC(=N)N)NC(=O)[C@H](CCSC)NC(=O)[C@H](C)N)C(=O)N[C@@H](CC(C)C)C(=O)N[C@@H](CCC(N)=O)C(=O)N[C@@H](CCCNC(=N)N)C(=O)N[C@@H](CCCCN)C(=O)N[C@@H](CCCCN)C(=O)O (H-AMRLS[Dab]FFRKFILQRKK-OH) | – |
